In ChEMBL document CHEMBL1125211, “Design and synthesis of HIV protease inhibitors. Variations of the carboxy terminus of the HIV protease inhibitor L-682,679” (J Med Chem, 1991):
Values after ≈ are worked out from the molar mass of the structure shown.

Columns and labels:
[1] = target: T1, Human immunodeficiency virus type 1 protease (Human immunodeficiency virus 1, UniProt Q72874); assay: Inhibitory activity against HIV Protease in peptide cleavage assay
Procedure, shortened: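 HIV-1 protease substrate cleavage assay. Inhibitor was dissolved in DMSO and added to the enzyme mixture at the required concentrations. Substrate cleavage was measured by HPLC, and IC50 was calculated from the extent of cleavage.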

[2] = target: T1, Human immunodeficiency virus type 1 protease; assay: Inhibitory activity against HIV protease in peptide cleavage assay
Procedure, shortened: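 HIV-1 protease peptide-substrate cleavage assay. Inhibitor dissolved in DMSO and added to the enzyme mixture at the required concentrations. Extent of substrate cleavage determined by HPLC. IC50 calculated from cleavage extent.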

H9 = assay: Ability to inhibit HIV-1 infection in H9 human T-lymphoid cells; type: functional; settings: read-out: MIC100
Procedure, shortened: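 HIV-1 spread in culture of H9 human T-lymphoid cells, tested at concentrations up to 12 μM. Value reported as MIC100, the minimum concentration giving 100% inhibition of viral spread.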

Compound | IC50 [1] [nM] | IC50 [2] [nM] | MIC (H9) [µM]
CC(C)(C)OC(=O)N[C@@H](Cc1ccccc1)[C@@H](O)C[C@@H](Cc1ccccc1)C(=O)N[C@@H](Cc1ccccc1)C(N)=O | 29 |  | 
CC(C)(C)OC(=O)N[C@@H](Cc1ccccc1)[C@@H](O)C[C@@H](Cc1ccccc1)C(=O)N[C@H](C(=O)NCc1ccccc1)c1ccccc1 |  | 5.8 | 
CC(C)(C)OC(=O)N[C@@H](Cc1ccccc1)[C@@H](O)C[C@@H](Cc1ccccc1)C(=O)N[C@@H](CC1CCCCC1)C(N)=O | 64 |  | 
CCC(C)[C@H](NC(=O)[C@H](Cc1ccccc1)C[C@H](O)[C@H](Cc1ccccc1)NC(=O)OC(C)(C)C)C(=O)NCc1ccccn1 (some centres undefined) |  | 1.3 | 0.78 (≈ 0.481 µg/mL)
CN(C)CCCNC(=O)[C@@H](NC(=O)[C@H](Cc1ccccc1)C[C@H](O)[C@H](Cc1ccccc1)NC(=O)OC(C)(C)C)c1ccccc1 |  | 26 | 
CC(C)[C@H](NC(=O)[C@H](Cc1ccccc1)C[C@H](O)[C@H](Cc1ccccc1)NC(=O)OC(C)(C)C)C(N)=O | 1.1 |  | 
CC(C)[C@H](NC(=O)[C@H](Cc1ccccc1)C[C@H](O)[C@H](Cc1ccccc1)NC(=O)OC(C)(C)C)C(=O)NCCCN(C)C | 3.4 |  | 
CC(C)(C)OC(=O)N[C@@H](Cc1ccccc1)[C@@H](O)C[C@@H](Cc1ccccc1)C(=O)N[C@@H](Cc1cc2ccccc2[nH]1)C(N)=O |  | 60 | 
CC(C)C[C@H](NC(=O)[C@H](Cc1ccccc1)C[C@H](O)[C@H](Cc1ccccc1)NC(=O)OC(C)(C)C)C(N)=O | 10 |  | 
CC(C)[C@H](NC(=O)[C@H](Cc1ccccc1)C[C@H](O)[C@H](Cc1ccccc1)NC(=O)OC(C)(C)C)C(=O)NCCN |  | 0.46 | 
C[C@H](NC(=O)[C@H](Cc1ccccc1)C[C@H](O)[C@H](Cc1ccccc1)NC(=O)OC(C)(C)C)C(N)=O | 7 |  | 6 (≈ 2.9 µg/mL)
CNCCNC(=O)[C@@H](NC(=O)[C@H](Cc1ccccc1)C[C@H](O)[C@H](Cc1ccccc1)NC(=O)OC(C)(C)C)C(C)C |  | 1.73 | 
CCC(C)[C@H](NC(=O)[C@H](Cc1ccccc1)C[C@H](O)[C@H](Cc1ccccc1)NC(=O)OC(C)(C)C)C(=O)NCc1ccccc1 (some centres undefined) | 0.71 |  | 1.5 (≈ 0.924 µg/mL)
CC(C)(C)OC(=O)N[C@@H](Cc1ccccc1)[C@@H](O)C[C@@H](Cc1ccccc1)C(=O)NCC(N)=O | 550 |  | 
CC(C)C[C@H](NC(=O)[C@H](Cc1ccccc1)C[C@H](O)[C@H](Cc1ccccc1)NC(=O)OC(C)(C)C)C(=O)NCCc1ccccc1 |  | 15 | 
CC(C)(C)OC(=O)N[C@@H](Cc1ccccc1)[C@@H](O)C[C@@H](Cc1ccccc1)C(=O)N[C@H](C(=O)NCc1nc2ccccc2[nH]1)c1ccccc1 |  | 0.07 | 
CC(C)[C@H](NC(=O)[C@H](Cc1ccccc1)C[C@H](O)[C@H](Cc1ccccc1)NC(=O)OC(C)(C)C)C(=O)NCc1ccccn1 |  | 0.75 | 
CC(C)C[C@@H](NC(=O)[C@H](Cc1ccccc1)C[C@H](O)[C@H](Cc1ccccc1)NC(=O)OC(C)(C)C)C(N)=O | 3100 |  | 
CCC(C)[C@H](NC(=O)[C@H](Cc1ccccc1)C[C@H](O)[C@H](Cc1ccccc1)NC(=O)OC(C)(C)C)C(=O)NCCO (some centres undefined) |  | 0.46 | 0.4 (≈ 0.228 µg/mL)
CC(C)[C@H](NC(=O)[C@H](Cc1ccccc1)C[C@H](O)[C@H](Cc1ccccc1)NC(=O)OC(C)(C)C)C(=O)NCc1ccccc1 |  | 0.24 | 
CC(C)(C)OC(=O)N[C@@H](Cc1ccccc1)[C@@H](O)C[C@@H](Cc1ccccc1)C(=O)N[C@@H](CO)C(N)=O | 606 |  | 
CCN(CC)CC(O)CNC(=O)[C@@H](NC(=O)[C@H](Cc1ccccc1)C[C@H](O)[C@H](Cc1ccccc1)NC(=O)OC(C)(C)C)C(C)C (some centres undefined) |  | 6.3 | 

Compound | IC50 [1] [nM] | IC50 [2] [nM] | MIC (H9) [µM]
CC(C)C[C@H](NC(=O)[C@H](Cc1ccccc1)C[C@H](O)[C@H](Cc1ccccc1)NC(=O)OC(C)(C)C)C(=O)NC(CO)Cc1ccccc1 (some centres undefined) |  | 1.5 | 
CC(C)[C@H](NC(=O)[C@H](Cc1ccccc1)C[C@H](O)[C@H](Cc1ccccc1)NC(=O)OC(C)(C)C)C(=O)NCc1ccncc1 |  | 0.62 | 0.4 (≈ 0.241 µg/mL)
CCC(C)[C@H](NC(=O)[C@H](Cc1ccccc1)C[C@H](O)[C@H](Cc1ccccc1)NC(=O)OC(C)(C)C)C(=O)NCCCN(C)C (some centres undefined) |  | 7.9 | 
CCC(C)[C@H](NC(=O)[C@H](Cc1ccccc1)C[C@H](O)[C@H](Cc1ccccc1)NC(=O)OC(C)(C)C)C(=O)NCc1ncc[nH]1 (some centres undefined) |  | 0.88 | 
CC(C)[C@H](NC(=O)[C@H](Cc1ccccc1)C[C@H](O)[C@H](Cc1ccccc1)NC(=O)OC(C)(C)C)C(=O)NCc1nc2ccccc2[nH]1 |  | 0.2 | 
CC(C)(C)OC(=O)N[C@@H](Cc1ccccc1)[C@@H](O)C[C@@H](Cc1ccccc1)C(=O)N[C@H](C(N)=O)c1ccccc1 | 0.9 |  | 1.5 (≈ 0.819 µg/mL)
CC[C@H](C)[C@H](NC(=O)[C@H](Cc1ccccc1)C[C@H](O)[C@H](Cc1ccccc1)NC(=O)OC(C)(C)C)C(=O)NCc1nc2ccccc2[nH]1 |  | 0.06 | 0.2 (≈ 0.131 µg/mL)
CC(C)[C@H](NC(=O)[C@H](Cc1ccccc1)C[C@H](O)[C@H](Cc1ccccc1)NC(=O)OC(C)(C)C)C(=O)NCc1cccnc1 |  | 0.69 | 
CC(C)(C)OC(=O)N[C@@H](Cc1ccccc1)[C@@H](O)C[C@@H](Cc1ccccc1)C(=O)N[C@H](C(N)=O)C1CCCCC1 | 5.2 |  | 
CCC(C)[C@H](NC(=O)[C@H](Cc1ccccc1)C[C@H](O)[C@H](Cc1ccccc1)NC(=O)OC(C)(C)C)C(=O)NCC(O)CO (some centres undefined) |  | 0.15 | 
CC(C)C[C@H](NC(=O)[C@H](Cc1ccccc1)C[C@H](O)[C@H](Cc1ccccc1)NC(=O)OC(C)(C)C)C(=O)NCCCN(C)C |  | 23 | 
CC[C@H](C)[C@H](NC(=O)[C@H](Cc1ccccc1)C[C@H](O)[C@H](Cc1ccccc1)NC(=O)OC(C)(C)C)C(=O)NC(=O)C(N)Cc1ccccc1 (some centres undefined) | 0.25 |  | 
CCC(C)[C@H](NC(=O)[C@H](Cc1ccccc1)C[C@H](O)[C@H](Cc1ccccc1)NC(=O)OC(C)(C)C)C(N)=O (some centres undefined) | 2.7 |  | 3 (≈ 1.58 µg/mL)
CC(C)[C@H](NC(=O)[C@H](Cc1ccccc1)C[C@H](O)[C@H](Cc1ccccc1)NC(=O)OC(C)(C)C)C(=O)NCCO |  | 0.44 | 
CC(C)C[C@H](NC(=O)[C@H](Cc1ccccc1)C[C@H](O)[C@H](Cc1ccccc1)NC(=O)OC(C)(C)C)C(=O)NCc1ccccc1 | 1.4 |  | 3 (≈ 1.85 µg/mL)
CC(C)(C)OC(=O)N[C@@H](Cc1ccccc1)[C@@H](O)C[C@@H](Cc1ccccc1)C(=O)N[C@@H](Cc1ncc[nH]1)C(N)=O |  | 770 | 
CC(C)[C@H](NC(=O)[C@H](Cc1ccccc1)C[C@H](O)[C@H](Cc1ccccc1)NC(=O)OC(C)(C)C)C(=O)NCCCN1CCOCC1 |  | 2.9 | 
CC(C)[C@H](NC(=O)[C@H](Cc1ccccc1)C[C@H](O)[C@H](Cc1ccccc1)NC(=O)OC(C)(C)C)C(=O)NCC(O)CN1CCOCC1 (some centres undefined) |  | 0.88 | 
CC(C)C[C@H](NC(=O)[C@H](Cc1ccccc1)C[C@H](O)[C@H](Cc1ccccc1)NC(=O)OC(C)(C)C)C(=O)NCCO |  | 2.1 | 3 (≈ 1.71 µg/mL)
CCC(C)[C@H](NC(=O)[C@H](Cc1ccccc1)C[C@H](O)[C@H](Cc1ccccc1)NC(=O)OC(C)(C)C)C(=O)NCCN(C)C (some centres undefined) |  | 7.1 | 
CC(C)[C@H](NC(=O)[C@H](Cc1ccccc1)C[C@H](O)[C@H](Cc1ccccc1)NC(=O)OC(C)(C)C)C(=O)NCC(O)CO (some centres undefined) |  | 0.05 | 1.5 (≈ 0.879 µg/mL)
